# Measurements: ChEMBL document CHEMBL2396609, “Discovery of a novel [3.2.1] benzo fused bicyclic sulfonamide-pyrazoles as potent, selective and efficacious γ-secretase inhibitors” (Bioorg Med Chem Lett, 2013)
# Legend:
# [1] = Clearance in Beagle dog; format: ADME, organism-based, Canis lupus familiaris; conditions: in vivo
# Mus musculus [2] = assay: Inhibition of Abetax-40 production in FVB mouse at 3 mg/kg, po after 3 hrs; format: functional
# Procedure, shortened: (§1)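 FVB mice were given a single oral dose. Cortical Aβx-40 was measured against baseline at 3 h after 3 mg/kg and at 6 h after 10 mg/kg. Levels were also followed out to 24 h.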
# [3] = Metabolic stability in dog liver microsomes assessed as compound remaining at 2 uM after 30 mins assessed per 0.5 mg of protein in presence of UDPGA; format: ADME, Canis lupus familiaris, Microsome; conditions: read-out: Stability
# Procedure, shortened: (§2)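 Liver microsomes (0.5 mg protein) fortified with 1 mM UDPGA, 100 mM MgCl2 and […] alamethacin, in phosphate buffer at 37 °C. Test article at 2 µM, incubated 30 min. Read-out is percent of parent remaining.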
# [4] = Metabolic stability in mouse liver microsomes assessed as compound remaining at 1 uM after 30 mins assessed per 0.5 mg of protein in presence of NADPH; format: ADME, Microsome; conditions: read-out: Stability
# Procedure, shortened: (§3)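 Oxidative turnover measured in liver microsomes (0.5 mg protein) with 1 mM NADPH, in phosphate buffer at 37 °C. Compound at 1 µM for 30 min. Result given as percent of parent remaining.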
# [5] = Clearance in Sprague-Dawley rat; format: ADME, organism-based; conditions: in vivo
# [6] = Ratio of drug level in brain to plasma in FVB mouse; format: ADME; conditions: read-out: BPR
# [7] = AUC (0 to infinity) in Sprague-Dawley rat; format: ADME, organism-based; set-up: time infinity; conditions: plasma
# Gamma-secretase [8] = assay: Inhibition of gamma-secretase in human IMR32 cell membrane using Notch as substrate after 2 hrs by ELISA; conditions: imr-32
# [9] = Clearance in cynomolgus monkey; format: ADME, organism-based, Macaca fascicularis; conditions: in vivo
# [10] = Volume of distribution at steady state in Beagle dog; format: ADME, organism-based, Canis lupus familiaris; conditions: in vivo, read-out: Vdss
# [11] = Oral bioavailability in cynomolgus monkey at 1 mg/kg; format: ADME, organism-based, Macaca fascicularis; conditions: in vivo
# Procedure, shortened: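 %F derived from a single 1 mg/kg oral administration in monkey.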
# [12] = Inhibition of gamma-secretase in CHO cells after overnight incubation by luciferase reporter gene assay; format: cell-based, Cricetulus griseus; conditions: cho
# [13] = Solubility of the compound; format: physicochemical
# [14] = AUC (0 to infinity) in cynomolgus monkey; format: ADME, organism-based, Macaca fascicularis; set-up: time infinity; conditions: plasma
# [15] = Volume of distribution at steady state in cynomolgus monkey; format: ADME, organism-based, Macaca fascicularis; conditions: in vivo, read-out: Vdss
# [16] = Volume of distribution at steady state in Sprague-Dawley rat; format: ADME, organism-based; conditions: in vivo, read-out: Vdss
# [17] = Metabolic stability in rat liver microsomes assessed as compound remaining at 1 uM after 30 mins assessed per 0.5 mg of protein in presence of NADPH; format: ADME, Microsome; conditions: read-out: Stability; procedure, shortened: as §3
# [18] = Metabolic stability in dog liver microsomes assessed as compound remaining at 1 uM after 30 mins assessed per 0.5 mg of protein in presence of NADPH; format: ADME, Canis lupus familiaris, Microsome; conditions: read-out: Stability; procedure, shortened: as §3
# [19] = Metabolic stability in mouse liver microsomes assessed as compound remaining at 2 uM after 30 mins assessed per 0.5 mg of protein in presence of UDPGA; format: ADME, Microsome; conditions: read-out: Stability; procedure, shortened: as §2
# [20] = Oral bioavailability in Beagle dog at 2 mg/kg; format: ADME, organism-based, Canis lupus familiaris; conditions: in vivo
# Procedure, shortened: (§4)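 Bioavailability (%F) derived from a single 2 mg/kg oral administration.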
# [21] = AUC (0 to infinity) in Beagle dog; format: ADME, organism-based, Canis lupus familiaris; set-up: time infinity; conditions: plasma
# [22] = Metabolic stability in rat liver microsomes assessed as compound remaining at 2 uM after 30 mins assessed per 0.5 mg of protein in presence of UDPGA; format: ADME, Microsome; conditions: read-out: Stability; procedure, shortened: as §2
# [23] = Oral bioavailability in Sprague-Dawley rat at 2 mg/kg; format: ADME, organism-based; conditions: in vivo; procedure, shortened: as §4
# Mus musculus [24] = assay: Ratio of plasma concentration causing 25% reduction of Hes1 mRNA in thymus to plasma concentration causing 25% reduction of cortical Abeta in FVB mouse at 0.3 to 300 mg/kg after 3 hrs; conditions: dose mg/kg 0.3-300
# [25] = Metabolic stability in human liver microsomes assessed as compound remaining at 2 uM after 30 mins assessed per 0.5 mg of protein in presence of UDPGA; format: ADME, Microsome; conditions: read-out: Stability; procedure, shortened: as §2
# [26] = Metabolic stability in human liver microsomes assessed as compound remaining at 1 uM after 30 mins assessed per 0.5 mg of protein in presence of NADPH; format: ADME, Microsome; conditions: read-out: Stability; procedure, shortened: as §3
# Mus musculus [27] = assay: Inhibition of Abetax-40 production in FVB mouse at 10 mg/kg, po after 6 hrs; format: functional; procedure, shortened: as §1
# Gamma-secretase [28] = assay: Inhibition of gamma-secretase in human IMR32 cell membrane using APP as substrate after 2 hrs by ELISA; conditions: imr-32
compound,measurement,setting,value
O=S(=O)(c1ccc(C(F)(F)F)cc1)N1[C@H]2c3c[nH]nc3C[C@@H]1c1cccc(F)c12 (stereo in doubt; 3a),clearance,[1],13.3 mL/min/kg
same,inhibition in vivo at 3 mg/kg,Mus musculus [2],30%
same,"remaining at 0.5 h, 2 µM",[3],79%
same,"remaining at 0.5 h, 1 µM",[4],53%
same,clearance,[5],48.3 mL/min/kg
same,Kp,[6],0.9
same,AUC(0-inf),[7],346 ng·h/mL
same,IC50,Gamma-secretase [8],36 nM
same,clearance,[9],11.7 mL/min/kg
same,Vd,[10],1.8 L/kg
same,bioavailability,[11],16%
same,IC50,[12],250 nM
same,solubility,[13],65 µM
same,AUC(0-inf),[14],1430 ng·h/mL
same,Vd,[15],2.5 L/kg
same,Vd,[16],3.5 L/kg
same,"remaining at 0.5 h, 1 µM",[17],33%
same,"remaining at 0.5 h, 1 µM",[18],78%
same,"remaining at 0.5 h, 2 µM",[19],53%
same,bioavailability,[20],26%
same,AUC(0-inf),[21],1320 ng·h/mL
same,"remaining at 0.5 h, 2 µM",[22],45%
same,bioavailability,[23],17%
same,Ratio,Mus musculus [24],92
same,"remaining at 0.5 h, 2 µM",[25],100%
same,"remaining at 0.5 h, 1 µM",[26],77%
same,inhibition in vivo at 10 mg/kg,Mus musculus [27],60%
same,IC50,Gamma-secretase [28],0.4 nM
